pIC50: −log10 of the molar value.
Tests used:
[1] = molecular target: T1, 85/88 kDa calcium-independent phospholipase A2 (Homo sapiens) (UniProt O60733); assay: (§1) Inhibition of human recombinant calcium-independent PLA2 using PAPE as substrate assessed as assessed as reduction in free AA formation after 30 mins in presence of equal molar mixture of PAPA/PAPC/PAPE/PAPG/PAPS/PLPC by HPLC-MS analysis
T1 sequence (whole entry): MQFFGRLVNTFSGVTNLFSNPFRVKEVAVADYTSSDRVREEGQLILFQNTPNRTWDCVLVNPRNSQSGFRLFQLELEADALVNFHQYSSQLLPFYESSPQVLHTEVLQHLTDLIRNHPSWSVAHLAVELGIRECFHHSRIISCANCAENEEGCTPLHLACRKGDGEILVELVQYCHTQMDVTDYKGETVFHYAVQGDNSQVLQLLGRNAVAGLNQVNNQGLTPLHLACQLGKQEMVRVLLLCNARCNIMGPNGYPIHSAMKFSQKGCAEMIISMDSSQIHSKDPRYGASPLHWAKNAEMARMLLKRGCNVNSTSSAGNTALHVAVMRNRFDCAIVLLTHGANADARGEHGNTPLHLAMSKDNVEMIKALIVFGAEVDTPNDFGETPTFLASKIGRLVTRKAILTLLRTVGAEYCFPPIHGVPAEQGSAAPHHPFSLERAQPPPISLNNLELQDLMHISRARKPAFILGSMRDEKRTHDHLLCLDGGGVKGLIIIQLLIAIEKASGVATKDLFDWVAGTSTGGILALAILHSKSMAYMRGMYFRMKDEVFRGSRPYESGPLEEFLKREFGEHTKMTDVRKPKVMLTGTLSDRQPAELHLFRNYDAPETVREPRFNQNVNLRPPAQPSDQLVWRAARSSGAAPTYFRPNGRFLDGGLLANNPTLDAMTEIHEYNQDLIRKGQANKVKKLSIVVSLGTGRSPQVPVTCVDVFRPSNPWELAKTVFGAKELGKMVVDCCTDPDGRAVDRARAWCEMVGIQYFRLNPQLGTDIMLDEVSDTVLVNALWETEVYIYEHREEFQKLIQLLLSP
Outline: (§2)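 The iPLA2 substrate was an equimolar mixture of PAPA, PAPC, PAPE, PAPG and PAPS (100 µM total) with 400 µM C12E8. Buffer was 100 mM HEPES pH 7.5, 2 mM ATP and 4 mM DTT; 30 min at 40 °C. Each 16:0 lysophospholipid was quantified in positive ion mode; free AA, common to all five substrates, in negative ion mode.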

[2] = molecular target: T2, Secretory phospholipase A2 (Homo sapiens) (UniProt Q5R387+Q9NZK7+P14555+Q9BZM2+Q9UNK4+P39877+O15496+P04054+Q9NZ20+Q9BZM1+Q9BX93)
[3] = molecular target: T1, 85/88 kDa calcium-independent phospholipase A2 (Homo sapiens); assay: (§3) Inhibition of human recombinant calcium-independent PLA2 using PAPG as substrate assessed as reduction in 16:0 […] formation after 30 mins in presence of equal molar mixture of PAPA/PAPC/PAPE/PAPG/PAPS/PLPC by HPLC-MS analysis
[4] = molecular target: T2, Secretory phospholipase A2 (Homo sapiens); remark: listed apart in the source
[5] = molecular target: T2, Secretory phospholipase A2 (Homo sapiens); remark: listed apart in the source
[6] = molecular target: T1, 85/88 kDa calcium-independent phospholipase A2 (Homo sapiens); assay: (§4) Inhibition of human recombinant calcium-independent PLA2 using PAPA as substrate assessed as reduction in […] after 30 mins by HPLC-MS analysis
[7] = molecular target: 85/88 kDa calcium-independent phospholipase A2 (Homo sapiens) (UniProt O60733); assay: Inhibition of human recombinant calcium-independent PLA2 using PAPS as substrate assessed as reduction in 16:0 LPS formation after 30 mins in presence of equal molar mixture of PAPA/PAPC/PAPE/PAPG/PAPS/PLPC by HPLC-MS analysis
[8] = molecular target: T3, Cytosolic phospholipase A2 (Homo sapiens) (UniProt P47712); assay: Inhibition of human recombinant cPLA2 assessed as reduction in 16:0 LPC formation after 30 mins by HPLC-MS analysis
T3 sequence (whole entry): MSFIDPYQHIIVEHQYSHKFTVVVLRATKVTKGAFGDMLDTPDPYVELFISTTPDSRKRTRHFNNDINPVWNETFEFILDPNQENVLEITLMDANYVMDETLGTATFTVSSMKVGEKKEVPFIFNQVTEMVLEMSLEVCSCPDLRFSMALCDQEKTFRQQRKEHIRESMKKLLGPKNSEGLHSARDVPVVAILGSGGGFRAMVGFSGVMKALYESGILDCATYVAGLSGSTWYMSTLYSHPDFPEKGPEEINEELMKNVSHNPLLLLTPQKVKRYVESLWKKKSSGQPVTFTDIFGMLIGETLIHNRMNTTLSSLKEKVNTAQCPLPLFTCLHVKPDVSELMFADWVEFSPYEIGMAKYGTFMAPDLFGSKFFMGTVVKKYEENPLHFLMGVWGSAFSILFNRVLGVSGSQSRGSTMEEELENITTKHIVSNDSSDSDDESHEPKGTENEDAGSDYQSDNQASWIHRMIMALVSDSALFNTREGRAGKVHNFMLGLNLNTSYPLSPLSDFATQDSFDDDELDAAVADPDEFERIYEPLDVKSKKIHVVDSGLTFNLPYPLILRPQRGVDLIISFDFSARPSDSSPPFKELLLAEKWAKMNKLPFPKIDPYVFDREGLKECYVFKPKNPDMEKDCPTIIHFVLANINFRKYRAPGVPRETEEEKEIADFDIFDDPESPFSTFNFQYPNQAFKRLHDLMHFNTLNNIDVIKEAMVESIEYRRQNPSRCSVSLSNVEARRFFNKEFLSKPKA
Outline: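 Human recombinant group IVA cPLA2 in mixed micelles with 97 µM PAPC plus 3 µM PI(4,5)P2 (100 µM total phospholipid) and 400 µM C12E8. Buffer was 100 mM HEPES pH 7.5, 90 µM CaCl2 and 2 mM DTT; incubation 30 min at 40 °C. 16:0 LPC was read by HILIC-MRM (positive ion) and free AA by C18 LC-MS (negative ion).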

[9] = molecular target: Cytosolic phospholipase A2 (Homo sapiens) (UniProt P47712); assay: Inhibition of human recombinant cytosolic PLA2 using PAPA as substrate assessed as reduction in free FA formation after 30 mins in presence of equal molar mixture of PAPA/PAPC/PAPE/PAPG/PAPS/PLPC by HPLC-MS analysis
[10] = molecular target: T4, 85/88 kDa calcium-independent phospholipase A2 (Homo sapiens, UniProt O60733); assay: as §4
T4 sequence (O60733 whole entry): T1 sequence (whole entry)

[11] = molecular target: T4, 85/88 kDa calcium-independent phospholipase A2; assay: as §1; outline: as §2
[12] = molecular target: T4, 85/88 kDa calcium-independent phospholipase A2; assay: as §3
[13] = molecular target: T1, 85/88 kDa calcium-independent phospholipase A2 (Homo sapiens); assay: (§5) Inhibition of human recombinant iPLA2 assessed as reduction in free FA formation after 30 mins by HPLC-MS analysis
Outline: (§6)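 Human recombinant group VIA iPLA2 acted on 100 µM single phospholipid (PAPC or PLPC) in 400 µM C12E8 mixed micelles. Buffer was 100 mM HEPES pH 7.5, 2 mM ATP and 4 mM DTT; incubation 30 min at 40 °C. 16:0 LPC was read by HILIC-MRM in positive ion mode; free AA or LA by C18 LC-MS in negative ion mode.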

[14] = molecular target: T4, 85/88 kDa calcium-independent phospholipase A2; assay: as §5; outline: as §6
[15] = molecular target: T1, 85/88 kDa calcium-independent phospholipase A2 (Homo sapiens); assay: (§7) Inhibition of human recombinant calcium-independent PLA2 using PAPC as substrate assessed as reduction in free [14C]-AA formation after 30 mins by scintillation counting
Outline: (§8)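 Radioactive format: iPLA2 hydrolysed PAPC/C12E8 mixed micelles traced with 1-palmitoyl-2-(1-[14C]arachidonoyl) PC. Released [14C]-AA was measured by scintillation counting. Percent inhibition was plotted against log mole fraction or log concentration to derive X1(50) and IC50.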

[16] = molecular target: T4, 85/88 kDa calcium-independent phospholipase A2; assay: as §7; outline: as §8
[17] = molecular target: T4, 85/88 kDa calcium-independent phospholipase A2; assay: Inhibition of human recombinant calcium-independent PLA2 using PAPE as substrate assessed as reduction in […] after 30 mins in presence of equal molar mixture of PAPA/PAPC/PAPE/PAPG/PAPS/PLPC by HPLC-MS analysis
[18] = molecular target: T4, 85/88 kDa calcium-independent phospholipase A2; assay: Inhibition of human recombinant calcium-independent PLA2 using PLPC as substrate assessed as reduction in 16:0 LPC formation after 30 mins by HPLC-MS analysis; outline: as §6
[19] = molecular target: T1, 85/88 kDa calcium-independent phospholipase A2 (Homo sapiens); assay: Inhibition of human recombinant calcium-independent PLA2 using PAPE as substrate assessed as reduction in 16:0 LPE formation after 30 mins in presence of equal molar mixture of PAPA/PAPC/PAPE/PAPG/PAPS/PLPC by HPLC-MS analysis; outline: as §2
[20] = molecular target: T4, 85/88 kDa calcium-independent phospholipase A2; assay: Inhibition of human recombinant calcium-independent PLA2 using PLPC as substrate assessed as reduction in free LA formation after 30 mins by HPLC-MS analysis
[21] = molecular target: T4, 85/88 kDa calcium-independent phospholipase A2; assay: Inhibition of human recombinant calcium-independent PLA2 using PAPC as substrate assessed as reduction in free AA formation after 30 mins by HPLC-MS analysis; outline: as §6
[22] = molecular target: T1, 85/88 kDa calcium-independent phospholipase A2 (Homo sapiens); assay: (§9) Inhibition of human recombinant iPLA2 assessed as reduction in 16:0 LPC formation after 30 mins by HPLC-MS analysis; outline: as §6
[23] = molecular target: T4, 85/88 kDa calcium-independent phospholipase A2; assay: as §9; outline: as §6
[24] = molecular target: T4, 85/88 kDa calcium-independent phospholipase A2; assay: Inhibition of human recombinant calcium-independent PLA2 using PAPS as substrate assessed as reduction in […] after 30 mins in presence of equal molar mixture of PAPA/PAPC/PAPE/PAPG/PAPS/PLPC by HPLC-MS analysis
[25] = molecular target: T1, 85/88 kDa calcium-independent phospholipase A2 (Homo sapiens); assay: Inhibition of human recombinant calcium-independent PLA2 using PAPA as substrate assessed as reduction in 16:0 LPA formation after 30 mins in presence of equal molar mixture of PAPA/PAPC/PAPE/PAPG/PAPS/PLPC by HPLC-MS analysis; outline: as §2
[26] = molecular target: T1, 85/88 kDa calcium-independent phospholipase A2 (Homo sapiens); assay: (§10) Inhibition of human recombinant calcium-independent PLA2 using PAPC as substrate assessed as reduction in 16:0 LPC formation after 30 mins by HPLC-MS analysis; outline: as §6
[27] = molecular target: T4, 85/88 kDa calcium-independent phospholipase A2; assay: as §10; outline: as §6

**Q.** Which XI50 (mole fraction) [1] does the source give for CCc1c(C(=O)C(N)=O)c2c(OCC(=O)O)cccc2n1Cc1ccccc1 here?
**A.** 0.0008

**Q.** What about the XI50 [2] of the same compound?
**A.** 0.19 nM

**Q.** And the XI50 (mole fraction) [3]?
**A.** 0.0031 to 0.026

**Q.** And the XI50 [4]?
**A.** 0.9 nM

**Q.** What about the XI50 [5] of the same compound?
**A.** 0.17 nM

**Q.** Which XI50 [6] does the source give for O=C1NC(=O)C(=Cc2ccc(C(=O)NC[C@@H]3C[C@@H](SC(c4ccccc4)(c4ccccc4)c4ccccc4)CN3C(=O)c3ccccc3C(=O)c3ccc(F)cc3F)cc2)S1 here?
**A.** 0.13 nM

**Q.** And the XI50 [7]?
**A.** 2 nM

**Q.** What about the XI50 (mole fraction) [8] of the same compound?
**A.** 0.0023

**Q.** What about the XI50 [9] of the same compound?
**A.** 1.8 nM

**Q.** What does the source list for CCCCCCCCSCC(=O)C(F)(F)F?
**A.** pIC50 [10]: 6.80; XI50 (mole fraction) [1]: 7e-05; pIC50 [11]: 7.30; XI50 (mole fraction) [3]: 6e-05; pIC50 [12]: 7.32; XI50 (mole fraction) [13]: 7e-05; pIC50 [14]: 7.32; XI50 [7]: 0.05 nM; XI50 (mole fraction) [15]: 9e-05; pIC50 [16]: 7.32; pIC50 [17]: 7.20; pIC50 [18]: 7.08; XI50 (mole fraction) [19]: 9e-05; pIC50 [20]: 7.17; pIC50 [21]: 7.31; XI50 (mole fraction) [22]: 8e-05; pIC50 [23]: 7.26; pIC50 [24]: 7.34; XI50 (mole fraction) [25]: 0.0002; XI50 (mole fraction) [26]: 8e-05; pIC50 [27]: 7.27

Source: ChEMBL document CHEMBL4411313, “Substrate-Specific Inhibition Constants for Phospholipase A2 Acting on Unique Phospholipid Substrates in Mixed Micelles and Membranes Using Lipidomics” (J Med Chem, 2019)
